Experimental data from ChEMBL document CHEMBL4308919, “Discovery of TD-0212, an Orally Active Dual Pharmacology AT1 Antagonist and Neprilysin Inhibitor (ARNI)” (ACS Med Chem Lett, 2019).

Assays:
[1] = biological target: T1, Type-1 angiotensin II receptor (Homo sapiens, UniProt P30556); test: Displacement of Europium-labeled angiotensin-2 from human AT1 receptor expressed in CHOK1 cell membranes after 120 mins by DELFIA
T1 sequence (P30556 whole entry): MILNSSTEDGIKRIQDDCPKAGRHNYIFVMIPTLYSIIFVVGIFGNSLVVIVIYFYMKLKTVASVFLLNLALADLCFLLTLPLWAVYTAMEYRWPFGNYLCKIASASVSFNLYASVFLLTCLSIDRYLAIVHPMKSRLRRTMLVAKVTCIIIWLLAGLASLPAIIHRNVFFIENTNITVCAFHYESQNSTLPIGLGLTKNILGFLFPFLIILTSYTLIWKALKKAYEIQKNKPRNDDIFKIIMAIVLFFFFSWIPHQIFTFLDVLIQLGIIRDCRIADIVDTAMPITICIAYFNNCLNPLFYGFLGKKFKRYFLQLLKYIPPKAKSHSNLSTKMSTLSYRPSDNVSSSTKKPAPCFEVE

Rattus norvegicus = test: In vivo antagonist activity at AT1 receptor in Sprague-Dawley rat assessed as inhibition of angiotensin-2-induced pressor response at 3 mg/kg, iv treated for 5 mins at 15 mins post 2 doses of angiotensin-2 treatment at 15 minutes apart followed by ANP treatment and subsequent angiotensin-2 re-challenge after 60 mins relative to control; format: functional
Outline: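 Rat pharmacodynamic assay with intravenous dosing to exclude oral absorption. AT1 antagonism is read in the same animal as inhibition of the angiotensin-II-evoked pressor response. NEP inhibition is read as potentiation of ANP-induced elevation of urinary cGMP output, relative to vehicle.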

[2] = biological target: T2, Type-1 angiotensin II receptor (Homo sapiens) (UniProt P30556); test: Antagonist activity at AT1 receptor (unknown origin) by inositol phosphate accumulation assay relative to control; format: functional
T2 sequence (whole entry): T1 sequence (P30556 whole entry)

Neprilysin = Neprilysin (Homo sapiens, UniProt P08473); test: Inhibition of NEP (unknown origin) preincubated for 10 mins followed by fluorogenic substrate addition and measured after 20 mins by fluorescence assay
Sequence of Neprilysin (P08473 whole entry): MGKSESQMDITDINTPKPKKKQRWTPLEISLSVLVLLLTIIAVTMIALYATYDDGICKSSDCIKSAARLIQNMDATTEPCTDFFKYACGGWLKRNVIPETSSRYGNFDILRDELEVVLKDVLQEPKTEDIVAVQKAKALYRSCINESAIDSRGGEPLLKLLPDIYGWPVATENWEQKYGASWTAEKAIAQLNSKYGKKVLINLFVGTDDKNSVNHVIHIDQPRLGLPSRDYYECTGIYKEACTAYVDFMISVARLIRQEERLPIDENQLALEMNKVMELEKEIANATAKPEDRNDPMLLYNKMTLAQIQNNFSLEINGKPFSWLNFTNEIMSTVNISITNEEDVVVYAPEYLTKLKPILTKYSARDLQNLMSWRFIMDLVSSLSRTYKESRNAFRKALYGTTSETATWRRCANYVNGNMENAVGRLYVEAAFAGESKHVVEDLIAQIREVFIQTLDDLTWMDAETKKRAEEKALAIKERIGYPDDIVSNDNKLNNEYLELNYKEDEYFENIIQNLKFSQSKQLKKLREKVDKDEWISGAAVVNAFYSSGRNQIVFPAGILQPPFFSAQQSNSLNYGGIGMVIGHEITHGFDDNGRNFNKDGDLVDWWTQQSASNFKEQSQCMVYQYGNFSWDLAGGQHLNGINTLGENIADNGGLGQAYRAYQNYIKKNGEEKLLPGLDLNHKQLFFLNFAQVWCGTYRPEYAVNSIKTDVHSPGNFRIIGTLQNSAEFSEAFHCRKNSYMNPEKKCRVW

CCCCc1nc(CC(C)C)c(CNC(=O)[C@@H](CS)CC(C)C)n1Cc1ccc(-c2ccccc2C(=O)O)cc1
Ki [1]: 7.94 nM

CCCCc1nc(Cl)c(CNC(=O)C(CS)Cc2ccccc2)n1Cc1ccc(-c2ccccc2-c2nnn[nH]2)cc1 (racemic)
Ki [1]: 15.8 nM

O=C(O)CNC(=O)C(CS)Cc1ccccc1 (stereo not drawn) [THIORPHAN]
Ki [1]: > 10000 nM

CCCCc1nc(C)c(CNC(=O)[C@@H](CS)CC(C)C)n1Cc1ccc(-c2ccccc2C(=O)O)cc1
Ki [1]: 50.1 nM

CCCCc1nc(Cl)c(CNC(=O)C(CS)C(C)c2ccccc2)n1Cc1ccc(-c2ccccc2C(=O)O)cc1 (racemic)
Ki [1]: 79.4 nM

CCOc1nc(CC)c(CNC(=O)[C@@H](S)CC(C)C)n1Cc1ccc(-c2ccccc2C(=O)O)cc1
Ki [1]: 6.31 nM | inhibition in vivo at 3 mg/kg (Rattus norvegicus): 57%

CCCCc1nc(Cl)c(CNC(=O)C(CS)CC2CCCCC2)n1Cc1ccc(-c2ccccc2C(=O)O)cc1 (racemic)
Ki [1]: 251 nM

CCCCc1nc(Cl)c(CNC(=O)C(CS)C(C)C)n1Cc1ccc(-c2ccccc2C(=O)O)cc1 (racemic)
Ki [1]: 126 nM

CCCCc1nc(Cl)c(CNC(=O)C(CS)CC2CCCC2)n1Cc1ccc(-c2ccccc2C(=O)O)cc1 (racemic)
Ki [1]: 50.1 nM

CCCCc1nc(Cl)c(CNC(=O)C(CS)CC(C)C)n1Cc1ccc(-c2ccccc2-c2nnn[nH]2)cc1 (racemic)
Ki [1]: 10 nM

CCCCc1nc(CC)c(CNC(=O)[C@@H](CS)CC(C)C)n1Cc1ccc(-c2ccccc2C(=O)O)cc1
Ki [1]: 5.01 nM | inhibition in vivo at 3 mg/kg (Rattus norvegicus): 68%

CCOc1nc(CC)c(CNC(=O)[C@@H](CS)CC(C)C)n1Cc1ccc(-c2ccccc2C(=O)O)cc1
Ki [1]: 1.26 nM | inhibition in vivo at 3 mg/kg (Rattus norvegicus): 67%

CCCCc1nc(Cl)c(CO)n1Cc1ccc(-c2ccccc2-c2nnn[nH]2)cc1 [LOSARTAN]
% IP accumulation [2]: 87% | inhibition in vivo at 3 mg/kg (Rattus norvegicus): 67%

CCCCc1nc(Cl)c(CNC(=O)[C@H](CS)CC(C)C)n1Cc1ccc(-c2ccccc2C(=O)O)cc1
Ki [1]: 100 nM

CCCCc1nc(Cl)c(CNC(=O)C(CS)CC(CC)CC)n1Cc1ccc(-c2ccccc2C(=O)O)cc1 (racemic)
Ki [1]: 50.1 nM

CCCCc1nc(Cl)c(CNC(=O)C(CS)Cc2ccc(-c3ccccc3)cc2)n1Cc1ccc(-c2ccccc2C(=O)O)cc1 (racemic)
Ki [1]: 398 nM

CCOc1nc(CC)c(CNC(=O)[C@@H](CS)CC(C)C)n1Cc1ccc(-c2ccccc2C(=O)O)cc1F
Ki [1]: 0.794 nM | inhibition in vivo at 3 mg/kg (Rattus norvegicus): 85%

CCCCc1nc(C2CC2)c(CNC(=O)[C@@H](CS)CC(C)C)n1Cc1ccc(-c2ccccc2C(=O)O)cc1
Ki [1]: 6.31 nM | inhibition in vivo at 3 mg/kg (Rattus norvegicus): 55%

CCCCc1nc(Cl)c(CNC(=O)[C@@H](CS)CC(C)C)n1Cc1ccc(-c2ccccc2C(=O)O)cc1
Ki [1]: 15.8 nM | inhibition in vivo at 3 mg/kg (Rattus norvegicus): 11%

CCCCc1nc(CC)c(CNC(=O)[C@@H](S)CC(C)C)n1Cc1ccc(-c2ccccc2C(=O)O)cc1
Ki [1]: 39.8 nM | inhibition in vivo at 3 mg/kg (Rattus norvegicus): 18%

CCCCc1nc(Cl)c(CNC(=O)C(CS)Cc2ccc3ccccc3c2)n1Cc1ccc(-c2ccccc2C(=O)O)cc1 (racemic)
Ki [1]: 158 nM

CCOc1nc(CC)c(CNC(=O)[C@@H](CS)CC(C)C)n1Cc1ccc(-c2ccccc2C(=O)O)c(F)c1
Ki [1]: 1.26 nM

CCCCc1nc(Cl)c(CNC(=O)C(CS)CC(C)C)n1Cc1ccc(-c2ccccc2C(=O)O)cc1 (racemic)
Ki [1]: 39.8 nM

CCCCc1nc(C)c(CNC(=O)[C@@H](S)CC(C)C)n1Cc1ccc(-c2ccccc2C(=O)O)cc1
Ki [1]: 200 nM

CCCCc1nc(Cl)c(CNC(=O)C(CS)C(C)CC)n1Cc1ccc(-c2ccccc2C(=O)O)cc1 (racemic)
Ki [1]: 631 nM

CCCCc1nc(C2CC2)c(CNC(=O)[C@@H](S)CC(C)C)n1Cc1ccc(-c2ccccc2C(=O)O)cc1
Ki [1]: 31.6 nM | inhibition in vivo at 3 mg/kg (Rattus norvegicus): 5%

CCCCc1nc(Cl)c(CNC(=O)[C@H](S)CC(C)C)n1Cc1ccc(-c2ccccc2C(=O)O)cc1
Ki [1]: 126 nM

CCOc1nc(CC)c(CNC(=O)[C@@H](S)CC(C)C)n1Cc1cc(F)c(-c2ccccc2C(=O)O)cc1F
Ki [1]: 5.01 nM

CCCCc1nc(Cl)c(CNC(=O)C(CS)CC2CC2)n1Cc1ccc(-c2ccccc2C(=O)O)cc1 (racemic)
Ki [1]: 31.6 nM

CCCCc1nc(CC(C)C)c(CNC(=O)[C@@H](S)CC(C)C)n1Cc1ccc(-c2ccccc2C(=O)O)cc1
Ki [1]: 31.6 nM | inhibition in vivo at 3 mg/kg (Rattus norvegicus): 32%

CCOc1nc(CC)c(CNC(=O)[C@@H](S)CC(C)C)n1Cc1ccc(-c2ccccc2C(=O)O)c(F)c1
Ki [1]: 5.01 nM | inhibition in vivo at 3 mg/kg (Rattus norvegicus): 57%

CCCCc1nc(Cl)c(CNC(=O)C(CS)Cc2cccc3ccccc23)n1Cc1ccc(-c2ccccc2C(=O)O)cc1 (racemic)
Ki [1]: 398 nM

CCCOc1nc(CC)c(CNC(=O)[C@@H](CS)CC(C)C)n1Cc1ccc(-c2ccccc2C(=O)O)cc1
Ki [1]: 2.51 nM | inhibition in vivo at 3 mg/kg (Rattus norvegicus): 65%

CCCCc1nc(Cl)c(CNC(=O)C(CS)Cc2ccccc2)n1Cc1ccc(-c2ccccc2C(=O)O)cc1 (racemic)
Ki [1]: 79.4 nM

CCCCc1nc(Cl)c(CNC(=O)C(CS)CCC(C)C)n1Cc1ccc(-c2ccccc2C(=O)O)cc1 (racemic)
Ki [1]: 126 nM

CCCCc1nc(Cl)c(CNC(=O)C(CS)CCCC)n1Cc1ccc(-c2ccccc2C(=O)O)cc1 (racemic)
Ki [1]: 126 nM

CCCOc1nc(CC)c(CNC(=O)[C@@H](S)CC(C)C)n1Cc1ccc(-c2ccccc2C(=O)O)cc1
Ki [1]: 20 nM | inhibition in vivo at 3 mg/kg (Rattus norvegicus): 23%

CCCCc1nc(Cl)c(CNC(=O)CNC(=O)C(CS)Cc2ccccc2)n1Cc1ccc(-c2ccccc2-c2nnn[nH]2)cc1 (racemic)
Ki [1]: 10 nM

CCCCc1nc(Cl)c(CO)n1Cc1ccc(-c2ccccc2-c2nn[nH]n2)cc1 [LOSARTAN]
IC50 (Neprilysin): > 10 µM

CCCCc1nc(Cl)c(CNC(=O)[C@@H](S)CC(C)C)n1Cc1ccc(-c2ccccc2C(=O)O)cc1
Ki [1]: 63.1 nM
